Hit rate of the full screen: of about 2,400 compounds, fewer than 10 were called active.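 How the source made its calls: active means average inhibition across replicates above the hit cutoff set in the earlier primary screen; inactive means the rest.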 The list is a sample of the results.

Data on 25 molecules can be found in PubChem BioAssay AID2178 (The Scripps Research Institute Molecular Screening Center, 2009).

Chain of Procathepsin L (Homo sapiens) (P07711 whole entry, looked up): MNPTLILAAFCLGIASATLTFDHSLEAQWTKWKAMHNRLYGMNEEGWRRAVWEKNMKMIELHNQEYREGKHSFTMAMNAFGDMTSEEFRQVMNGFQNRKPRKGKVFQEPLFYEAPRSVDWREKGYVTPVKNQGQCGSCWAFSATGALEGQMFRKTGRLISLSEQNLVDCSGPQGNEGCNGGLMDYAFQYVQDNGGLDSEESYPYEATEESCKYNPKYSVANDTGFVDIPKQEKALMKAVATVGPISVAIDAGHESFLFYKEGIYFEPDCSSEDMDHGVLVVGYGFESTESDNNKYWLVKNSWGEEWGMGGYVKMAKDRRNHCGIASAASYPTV

For this experiment, the target named is Procathepsin L (Homo sapiens) (UniProt P07711). The experiment is described as follows: cathepsin L1 inhibitors, retest, confirmation, counter-screen for PFM18AAP inhibitor project, biochemical, QFRET, triplicate (AID 2178).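 Further: 0% = median of test compound wells and 100% = Z-Phe-Ala-diazomethylketone 1 µM.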 As to conditions: purified cathepsin L1, Z-Leu-Arg-MCA fluorescence; at 5.96 µM; stronger effect = higher value. In a few lines:
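Test system: purified recombinant cathepsin L1 enzyme; measure: percent inhibition from fluorescence change; benchmarks: Z-Phe-Ala-diazomethylketone control wells; also added: Z-Leu-Arg-MCA fluorogenic substrate; incubation: 30 min compound preincubation, then 90 min with substrate, 25 °C; repeats: triplicate; measured by: fluorescence of released MCA at 0 and 90 min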
(In general: Counterscreens check selectivity or assay interference.)
As usually defined, the inhibition is the relative decrease from the control value, in per cent. Take `CC(=O)c1ccc(NC(=O)CCc2nnc3ccc(NCc4ccco4)nn23)cc1`: the inhibition is -4.62% (inactive).

As to `c1ccc(-c2ccc3c(c2)NC(C2Nc4cc(-c5ccccc5)ccc4O2)O3)cc1` (stereo not given), the inhibition is 0.56% (inactive).

In the case of `CCN(CC)S(=O)(=O)c1cc([N+](=O)[O-])ccc1NNC(=O)Nc1ccccc1`, the inhibition was 5.14% (inactive).

For `COc1cc(Br)cc(/C=N/c2ncn[nH]2)c1O`, the inhibition was -0.48% (inactive). For the molecule `Oc1c(C(c2ccco2)N2CCC3(CC2)OCCO3)sc2ncnn12` (stereo not given), the inhibition was -2.01% (inactive). With `Cc1onc(-c2ccccc2)c1C(=O)NNC(=S)NC(=O)c1ccc(F)cc1`, the inhibition was 3.64% (inactive). With `O=C(CSc1ncn[nH]1)Nc1nc(-c2cccc([N+](=O)[O-])c2)cs1`, the inhibition is 1.01% (inactive). For `COc1ccc(/C=N/Nc2nc3ccccc3o2)cc1OC`, the inhibition was -3.54% (inactive).

In the case of `Cc1cc([N+](=O)[O-])c(-c2ccc(/C=N/n3cnnc3)o2)cc1Cl`, the inhibition is 5.55% (inactive). With `O=C(CSc1ncn[nH]1)Nc1nsc(-c2ccccc2)n1`, the inhibition was 1.95% (inactive). For `NC(=O)c1c(Nc2nc3c(F)cccc3s2)sc2c1CCCC2`, the inhibition is 3.61% (inactive). For the molecule `CCOC(=O)NNc1cc(C(F)(F)F)ccn1`, the inhibition is 4.25% (inactive).

Take `Cc1cc(/C=N/Nc2ccc([N+](=O)[O-])cn2)c(C)n1-c1cccc(C(=O)O)c1`: the inhibition is 3.84% (inactive). On to `S=c1[nH]c(-c2cccs2)cn1-c1ccccc1`, for which the inhibition is -4.9% (inactive). In the case of `Cc1nccn1CC(=O)N/N=C/c1ccc(O)c(O)c1`, the inhibition was 5.14% (inactive). The value for `Oc1ccc(-c2csc(Nc3cccnc3)n2)cc1` was 6.56% (inactive); that for `O=C(NNC(=O)c1ccco1)Nc1ccccc1` was 2.81% (inactive). As for `CCOCCCNC(=O)c1ccc(CS(=O)(=O)c2cccc(C(F)(F)F)c2)o1`, the inhibition is -1.17% (inactive). For `ONC(=Nc1ccccc1)c1ccccc1Cl`, the inhibition is 1.1% (inactive). As to `CCN1/C(=C/C(=S)Nc2ccccc2)Sc2ccccc21`, the inhibition is 0.64% (inactive).

With `OCCN1CCN(C(=S)c2ccc(-c3ccccc3)cc2)CC1`, the inhibition is -0.85% (inactive). As to `CCn1c(CNS(=O)(=O)c2ccc(Cl)cc2)n[nH]c1=S`, the inhibition was 1.4% (inactive).

Turning to `CC1(C)CC(=O)C/C(=N\NC(=O)c2cccs2)C1`, the inhibition was -0.13% (inactive). Consider `Cc1ccnc(-n2sc3ccccc3c2=O)n1`, for which the inhibition is -1.29% (inactive). Consider `Cc1nnc(SCC(=O)Nn2cnnc2)s1`, for which the inhibition was 1.95% (inactive).
